# Measurements taken from ChEMBL document CHEMBL3124905, “Isothiocoumarin-3-carboxylic acid derivatives: synthesis, anticancer and antitrypanosomal activity evaluation” (Eur J Med Chem, 2014).
# Columns and labels:
# SF-268 = test: Anticancer activity against human SF268 cells assessed as cell growth at 100 uM after 48 hrs by SRB assay; format: functional; details: SF-268, 48 h, read-out: Activity
# Procedure, shortened: (§1)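 NCI one-dose primary screen on a three-line panel (breast MCF7, lung NCI-H460, CNS SF-268). Cells were inoculated and preincubated 24–48 h, then exposed to a single concentration of 10−4 M for 48 h. The endpoint was sulforhodamine B protein staining, and results are expressed as percent growth relative to untreated control cells. Negative values denote cytotoxicity.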
# MCF7 = test: Anticancer activity against human MCF7 cells assessed as cell growth at 100 uM after 48 hrs by SRB assay; format: functional; details: MCF7, 48 h, read-out: Activity; procedure, shortened: as §1
# NCI-H460 = test: Anticancer activity against human NCI-H460 cells assessed as cell growth at 100 uM after 48 hrs by SRB assay; format: functional; details: NCI-H460, 48 h, read-out: Activity; procedure, shortened: as §1
# [1] = Acute toxicity in ip dosed white mouse; format: organism-based; details: in vivo
# Procedure, shortened: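 White male mice, 23-25 g, dosed intraperitoneally with compound dissolved in 0.9% NaCl saline plus 1-2 drops Polysorbate 80 (Tween-80). Solutions prepared immediately before use. Doses ranged 100-1000 mg/kg, testing 4 or 5 doses with 6 animals per dose. LD50 derived by the Litchfield-Wilcoxon method.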
# [2] = test system: Trypanosoma brucei brucei; test: Antitrypanosomal activity against bloodstream form of Trypanosoma brucei brucei strain 90-13 assessed as inhibition of parasite growth at 10 ug/ml after 72 hrs by resazurin reduction test; format: functional; details: strain 90-13, 72 h
# Procedure, shortened: (§2)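 Trypanosoma brucei brucei 90-13 bloodstream forms, grown in HMI9 with 10% FCS at 37 °C under 5% CO2. Log-phase parasites were seeded at 10^5 cells/mL with or without inhibitor, with stocks prepared in DMSO. After 72 h, resazurin was added and fluorescence was read at 530/590 nm after a further 4 h. Percent growth inhibition was calculated versus drug-free parasites, with DMSO as control.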
# [3] = test system: Trypanosoma brucei brucei; test: Antitrypanosomal activity against bloodstream form of Trypanosoma brucei brucei strain 90-13 assessed as inhibition of parasite growth at 1 ug/ml after 72 hrs by resazurin reduction test; format: functional; details: strain 90-13, 72 h; procedure, shortened: as §2
smiles,measurement,setting,value
COc1ccc2cc(C(=O)Nc3ccc(S(N)(=O)=O)cc3)sc(=O)c2c1OC,growth at 100 µM,SF-268,74%
same,growth at 100 µM,MCF7,72%
same,growth at 100 µM,NCI-H460,97%
same,LD50,[1],870 mg/kg
same,inhibition at 10 µg/mL,[2],> 50%
same,inhibition at 1 µg/mL,[3],59.8%
